Laboratory results published in ChEMBL document CHEMBL4346654 (Eur J Med Chem, 2019).
Converted amounts (≈) assume the structure as drawn.

Experiments:
[1] = system: Streptococcus pneumoniae; experiment: Bactericidal activity against penicillin-susceptible Streptococcus pneumoniae PU 09 expressing mef gene pretreated followed by subculture in absence of compound measured after 24 hrs; format: functional
Procedure, shortened: (§1)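 Isolates were identified by 16S rDNA sequencing. MIC was determined by CLSI-recommended two-fold broth dilution. For MBC, samples from 1–8 fold MIC were transferred to culture medium and subcultured for 24 h without antibiotic.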

[2] = system: Streptococcus pneumoniae; experiment: Selectivity ratio of MBC to MIC for Streptococcus pneumoniae 07P390 expressing constitutive ermB gene; format: functional; procedure, shortened: as §1
[3] = system: Staphylococcus aureus; experiment: Bactericidal activity against MLS/methicillin-resistant Staphylococcus aureus PU 32 expressing inducible ermA gene pretreated followed by subculture in absence of compound measured after 24 hrs; format: functional
Procedure, shortened: (§2)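 MBC assay. Following MIC determination by CLSI standard two-fold broth dilution, samples at 1–8 fold MIC were transferred to fresh culture medium. They were subcultured for 24 h without antibiotic. Isolates were identified by 16S rDNA sequencing. S. aureus ATCC 29213 was used as a control strain.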

[4] = system: Streptococcus pneumoniae; experiment: Bactericidal activity against Streptococcus pneumoniae 07P390 expressing constitutive ermB gene pretreated followed by subculture in absence of compound measured after 24 hrs; format: functional; procedure, shortened: as §1
[5] = system: Haemophilus influenzae; experiment: Bactericidal activity against azithromycin-susceptible Haemophilus influenzae ATCC 49247 pretreated followed by subculture in absence of compound measured after 24 hrs; format: functional; procedure, shortened: as §1
[6] = system: Streptococcus pneumoniae; experiment: Antibacterial activity against erythromycin-susceptible Streptococcus pneumoniae ATCC49619 assessed as reduction in microbial growth by CLSI based two-fold broth dilution method; format: functional
[7] = system: Streptococcus pneumoniae; experiment: Selectivity ratio of MBC to MIC for penicillin-susceptible Streptococcus pneumoniae PU 09 expressing mef gene; format: functional; procedure, shortened: as §1
[8] = system: Haemophilus influenzae; experiment: Selectivity ratio of MBC to MIC for azithromycin-susceptible Haemophilus influenzae ATCC 49247; format: functional; procedure, shortened: as §1
[9] = system: Haemophilus influenzae; experiment: Antibacterial activity against azithromycin-susceptible Haemophilus influenzae ATCC 49247 assessed as reduction in microbial growth by CLSI based two-fold broth dilution method; format: functional
[10] = system: Streptococcus pneumoniae; experiment: Antibacterial activity against penicillin-susceptible Streptococcus pneumoniae PU 09 expressing mef gene assessed as reduction in microbial growth by CLSI based two-fold broth dilution method; format: functional
[11] = system: Streptococcus pneumoniae; experiment: Bactericidal activity against erythromycin-susceptible Streptococcus pneumoniae ATCC49619 pretreated followed by subculture in absence of compound measured after 24 hrs; format: functional; procedure, shortened: as §1
[12] = system: Staphylococcus aureus; experiment: Selectivity ratio of MBC to MIC for MLS/methicillin-resistant Staphylococcus aureus PU 32 expressing inducible ermA gene; format: functional
Procedure, shortened: (§3)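 MBC/MIC ratio. MIC was measured by CLSI standard two-fold broth dilution. MBC was measured by transferring samples at 1–8 fold MIC to culture medium and subculturing for 24 h without antibiotic. Isolates were identified by 16S rDNA sequencing.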

[13] = system: Streptococcus pyogenes; experiment: Antibacterial activity against MLS-resistant Streptococcus pyogenes 01-968 expressing inducible ermB gene assessed as reduction in microbial growth by CLSI based two-fold broth dilution method; format: functional
[14] = system: Staphylococcus aureus; experiment: Antibacterial activity against MLS-resistant Staphylococcus aureus PU 32 expressing inducible ermA gene assessed as reduction in microbial growth by CLSI based two-fold broth dilution method; format: functional
[15] = system: Staphylococcus aureus; experiment: Bactericidal activity against MLS-resistant Staphylococcus aureus PU 20 expressing constitutive ermC gene pretreated followed by subculture in absence of compound measured after 24 hrs; format: functional; procedure, shortened: as §2
[16] = system: Streptococcus pneumoniae; experiment: Selectivity ratio of MBC to MIC for erythromycin-susceptible Streptococcus pneumoniae ATCC49619; format: functional; procedure, shortened: as §1
[17] = system: Streptococcus pyogenes; experiment: Selectivity ratio of MBC to MIC for MLS-resistant Streptococcus pyogenes 01-968 expressing inducible ermB gene; format: functional; procedure, shortened: as §3
[18] = system: Streptococcus pneumoniae; experiment: Antibacterial activity against Streptococcus pneumoniae 07P390 expressing constitutive ermB gene assessed as reduction in microbial growth by CLSI based two-fold broth dilution method; format: functional
[19] = system: Staphylococcus aureus; experiment: Antibacterial activity against MLS-resistant Staphylococcus aureus PU 20 expressing constitutive ermC gene assessed as reduction in microbial growth by CLSI based two-fold broth dilution method; format: functional
[20] = system: Staphylococcus aureus; experiment: Selectivity ratio of MBC to MIC for MLS-resistant Staphylococcus aureus PU 20 expressing constitutive ermC gene; format: functional; procedure, shortened: as §3
[21] = system: Streptococcus pyogenes; experiment: Bactericidal activity against MLS-resistant Streptococcus pyogenes 01-968 expressing inducible ermB gene pretreated followed by subculture in absence of compound measured after 24 hrs; format: functional; procedure, shortened: as §2
[22] = system: Moraxella catarrhalis; experiment: Selectivity ratio of MBC to MIC for erythromycin-susceptible Moraxella catarrhalis 13L332; format: functional; procedure, shortened: as §1
[23] = system: Streptococcus pyogenes; experiment: Bactericidal activity against Streptococcus pyogenes 12-207 expressing mef gene pretreated followed by subculture in absence of compound measured after 24 hrs; format: functional; procedure, shortened: as §1
[24] = system: Streptococcus pyogenes; experiment: Selectivity ratio of MBC to MIC for Streptococcus pyogenes 12-207 expressing mef gene; format: functional; procedure, shortened: as §1
[25] = system: Streptococcus pyogenes; experiment: Antibacterial activity against MLS-resistant Streptococcus pyogenes 12-206 expressing constitutive ermA gene assessed as reduction in microbial growth by CLSI based two-fold broth dilution method; format: functional
[26] = Tmax in Sprague-Dawley rat at 20 mg/kg, po after 0.25 to 24 hrs by LC-MS/MS analysis; format: ADME, organism-based; conditions: in vivo
Procedure, shortened: (§4)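 Male SD rats were given a single 20 mg/Kg oral dose. Blood was sampled at 0.25, 0.5, 1, 2, 4, 6, 8 and 24 h and centrifuged at 2500 g for 5 min at 4 °C. Drug levels were quantified by LC-MS/MS. t1/2, Cmax, Tmax, CL, MRT and AUC were calculated from the concentration–time data.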

[27] = Half life in Sprague-Dawley rat at 20 mg/kg, po after 0.25 to 24 hrs by LC-MS/MS analysis; format: ADME, organism-based; conditions: in vivo; procedure, shortened: as §4
[28] = system: Streptococcus pyogenes; experiment: Antibacterial activity against Streptococcus pyogenes 12-207 expressing mef gene assessed as reduction in microbial growth by CLSI based two-fold broth dilution method; format: functional
[29] = target: Cytochrome P450 3A4 (Homo sapiens, UniProt P08684); experiment: Inhibition of CYP3A4 in human liver microsomes assessed as reduction in metabolite formation using midazolam as substrate incubated for 10 mins in presence of NADPH by HPLC based mass spectrometric method; format: ADME
Procedure, shortened: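 Human liver microsome CYP3A4 with midazolam substrate in 0.1 M potassium phosphate buffer was prewarmed at 37 °C for 5 min. Compound and 25 mM NADPH solution (stock) were added, then incubated at 37 °C for 10 min. Ketoconazole served as the positive inhibitor. Metabolite was measured by UPLC–triple quadrupole MS as the metabolite/internal standard peak area ratio, and IC50 was derived by curve fitting.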

[30] = Systemic plasma clearance in Sprague-Dawley rat at 20 mg/kg, po after 0.25 to 24 hrs by LC-MS/MS analysis; format: ADME, organism-based; procedure, shortened: as §4
[31] = system: Streptococcus pyogenes; experiment: Bactericidal activity against MLS-resistant Streptococcus pyogenes 12-206 expressing constitutive ermA gene pretreated followed by subculture in absence of compound measured after 24 hrs; format: functional; procedure, shortened: as §2
[32] = Cmax in Sprague-Dawley rat at 20 mg/kg, po after 0.25 to 24 hrs by LC-MS/MS analysis; format: ADME, organism-based; design: dose 20 mg/kg, route oral; conditions: in vivo; procedure, shortened: as §4
[33] = MRT in Sprague-Dawley rat at 20 mg/kg, po after 0.25 to 24 hrs by LC-MS/MS analysis; format: ADME, organism-based; conditions: in vivo; procedure, shortened: as §4
[34] = AUCinfinity in Sprague-Dawley rat at 20 mg/kg, po after 0.25 to 24 hrs by LC-MS/MS analysis; format: ADME, organism-based; design: dose 20 mg/kg, time infinity, route oral; conditions: Sprague-Dawley, in vivo; procedure, shortened: as §4
[35] = system: Moraxella catarrhalis; experiment: Antibacterial activity against erythromycin-susceptible Moraxella catarrhalis 13L332 assessed as reduction in microbial growth by CLSI based two-fold broth dilution method; format: functional
[36] = AUC (0 to t) in Sprague-Dawley rat at 20 mg/kg, po after 0.25 to 24 hrs by LC-MS/MS analysis; format: ADME, organism-based; design: time upper 24 hr, dose 20 mg/kg, time lower 0.25 hr, route oral; conditions: in vivo; procedure, shortened: as §4
[37] = system: Streptococcus pyogenes; experiment: Selectivity ratio of MBC to MIC for MLS-resistant Streptococcus pyogenes 12-206 expressing constitutive ermA gene; format: functional; procedure, shortened: as §3
[38] = system: Moraxella catarrhalis; experiment: Bactericidal activity against erythromycin-susceptible Moraxella catarrhalis 13L332 pretreated followed by subculture in absence of compound measured after 24 hrs; format: functional; procedure, shortened: as §1

Sequence of Cytochrome P450 3A4 (P08684 whole entry): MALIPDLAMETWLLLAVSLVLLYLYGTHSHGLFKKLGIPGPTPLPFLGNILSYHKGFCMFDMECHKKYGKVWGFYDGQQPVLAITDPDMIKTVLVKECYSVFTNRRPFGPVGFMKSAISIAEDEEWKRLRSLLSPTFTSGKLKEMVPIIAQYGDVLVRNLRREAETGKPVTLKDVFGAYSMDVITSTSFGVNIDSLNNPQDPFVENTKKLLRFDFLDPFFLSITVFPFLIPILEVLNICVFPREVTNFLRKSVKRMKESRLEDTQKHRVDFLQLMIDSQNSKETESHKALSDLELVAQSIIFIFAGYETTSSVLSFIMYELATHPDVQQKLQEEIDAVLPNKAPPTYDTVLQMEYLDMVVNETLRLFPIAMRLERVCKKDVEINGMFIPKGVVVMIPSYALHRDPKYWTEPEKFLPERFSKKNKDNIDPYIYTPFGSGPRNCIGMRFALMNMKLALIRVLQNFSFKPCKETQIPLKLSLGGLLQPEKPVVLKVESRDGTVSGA

Structure (SMILES) | MBC [1] | Selectivity ratio [2] | MBC [3] | MBC [4] | MBC [5] | MIC [6] | Selectivity ratio [7] | Selectivity ratio [8] | MIC [9] | MIC [10] | MBC [11] | Selectivity ratio [12] | MIC [13] | MIC [14] | MBC [15] | Selectivity ratio [16] | Selectivity ratio [17] | MIC [18] | MIC [19] | MBC [21] | other results
CC[C@H]1OC(=O)[C@@](C)(F)C(=O)[C@H](C)[C@@H](O[C@@H]2O[C@H](C)C[C@H](N(C)C)[C@H]2O)[C@](C)(OC)C[C@@H](C)/C(=N\OCC#Cc2ccc3c(c2)c(=O)c(C(=O)O)cn3C2CC2)[C@H](C)[C@H]2OC(=O)O[C@@]21C | 4 µg/mL (≈ 4.39 µM) | 8 | 4 µg/mL (≈ 4.39 µM) | 32 µg/mL (≈ 35.1 µM) | 16 µg/mL (≈ 17.5 µM) | 0.25 µg/mL | 2 | 2 | 8 µg/mL | 2 µg/mL | 0.5 µg/mL (≈ 0.548 µM) | 4 | 0.25 µg/mL | 1 µg/mL | 128 µg/mL (≈ 140 µM) | 2 | 8 | 4 µg/mL | 32 µg/mL | 2 µg/mL (≈ 2.19 µM) | Selectivity ratio [20]: 4
CC[C@H]1OC(=O)[C@@](C)(F)C(=O)[C@H](C)[C@@H](O[C@@H]2O[C@H](C)C[C@H](N(C)C)[C@H]2O)[C@](C)(OC)C[C@@H](C)/C(=N\OCCCc2ccc3c(c2)c(=O)c(C(=O)O)cn3C2CC2)[C@H](C)[C@H]2OC(=O)O[C@@]21C | 2 µg/mL (≈ 2.18 µM) | 2 | 8 µg/mL (≈ 8.73 µM) | 16 µg/mL (≈ 17.5 µM) | 32 µg/mL (≈ 34.9 µM) | 0.125 µg/mL | 1 | 2 | 16 µg/mL | 2 µg/mL | 0.25 µg/mL (≈ 0.273 µM) | 2 | 0.125 µg/mL | 4 µg/mL | 128 µg/mL (≈ 140 µM) | 2 | >8 | 8 µg/mL | 64 µg/mL | > 1 µg/mL | Selectivity ratio [20]: 2
CC[C@H]1OC(=O)[C@@](C)(F)C(=O)[C@H](C)[C@@H](O[C@@H]2O[C@H](C)C[C@H](N(C)C)[C@H]2O)[C@](C)(OC/C=C/c2ccc3c(c2)c(=O)c(C(=O)O)cn3C2CC2)C[C@@H](C)/C(=N\OC)[C@H](C)[C@H]2OC(=O)O[C@@]21C | 2 µg/mL (≈ 2.19 µM) | 8 | 2 µg/mL (≈ 2.19 µM) | 8 µg/mL (≈ 8.75 µM) | 4 µg/mL (≈ 4.38 µM) | 0.125 µg/mL | 1 | 2 | 2 µg/mL | 2 µg/mL | 0.25 µg/mL (≈ 0.274 µM) | 8 | 0.031 µg/mL | 0.25 µg/mL | 128 µg/mL (≈ 140 µM) | 2 | 8 | 1 µg/mL | 64 µg/mL | 0.25 µg/mL (≈ 0.274 µM) | Selectivity ratio [20]: 2
CC[C@H]1OC(=O)[C@H](C)C(=O)[C@H](C)[C@@H](O[C@@H]2O[C@H](C)C[C@H](N(C)C)[C@H]2O)[C@](C)(OC)C[C@@H](C)C(=O)[C@H](C)[C@H]2N(CCCCn3cnc(-c4cccnc4)c3)C(=O)O[C@]12C [TELITHROMYCIN] | 0.5 to 4 µg/mL (≈ 0.616 to 4.93 µM) | >=8 | ≥ 1 µg/mL | 0.125 to 1 µg/mL (≈ 0.154 to 1.23 µM) | 16 µg/mL (≈ 19.7 µM) |  | 2 - 8 | 4 | 4 µg/mL | 0.25 to 0.5 µg/mL |  | >=4 - 8 |  | 0.125 to 0.25 µg/mL |  | 1 - 4 | >=4 - 8 | 0.016 to 0.125 µg/mL | > 256 µg/mL | 0.016 to 0.125 µg/mL (≈ 0.0197 to 0.154 µM) | Selectivity ratio [22]: >8; MBC [23]: 1 µg/mL (≈ 1.23 µM); Selectivity ratio [24]: 4; MIC [25]: 0.031 µg/mL; Tmax [26]: 2 h; half-life [27]: 1.22 h; MIC [28]: 0.25 µg/mL; IC50 [29]: 11.8 µM; CL/F [30]: 363 mL/min/kg; MBC [31]: > 0.25 µg/mL; Cmax [32]: 204 ng/mL; MRT [33]: 3.27 h; AUC(0-inf) [34]: 927 ng·h/mL; MIC [35]: 0.25 µg/mL; AUC(0-t) [36]: 897 ng·h/mL; Selectivity ratio [37]: >8; MBC [38]: > 2 µg/mL
